Results reported in ChEMBL document CHEMBL1157490, “Imidazopyridines as VLA-4 integrin antagonists” (Bioorg Med Chem Lett, 2008).

What was measured:
Integrin alpha-4/beta-1 = Integrin alpha-4/beta-1 (Homo sapiens, UniProt P05556+P13612); assay: Inhibition of integrin alpha4beta1 receptor in human whole blood by flow cytometry
Method in brief: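 Human whole blood incubated with 3 mM MnCl2 and streptavidin-FITC, with or without 10 μg/mL biotinylated dimeric hVCAM-mFc. Compound added from tripling dilutions in TBS, 30 min at room temperature with shaking. Red cells lysed, leukocytes pelleted, washed twice in TBS and analysed by flow cytometry for bound VCAM; IC50 derived.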

Cytochrome P450 1A2 = target: T1, Cytochrome P450 1A2 (Homo sapiens, UniProt P05177); assay: Inhibition of CYP1A2; type: ADME
T1 sequence (P05177 whole entry): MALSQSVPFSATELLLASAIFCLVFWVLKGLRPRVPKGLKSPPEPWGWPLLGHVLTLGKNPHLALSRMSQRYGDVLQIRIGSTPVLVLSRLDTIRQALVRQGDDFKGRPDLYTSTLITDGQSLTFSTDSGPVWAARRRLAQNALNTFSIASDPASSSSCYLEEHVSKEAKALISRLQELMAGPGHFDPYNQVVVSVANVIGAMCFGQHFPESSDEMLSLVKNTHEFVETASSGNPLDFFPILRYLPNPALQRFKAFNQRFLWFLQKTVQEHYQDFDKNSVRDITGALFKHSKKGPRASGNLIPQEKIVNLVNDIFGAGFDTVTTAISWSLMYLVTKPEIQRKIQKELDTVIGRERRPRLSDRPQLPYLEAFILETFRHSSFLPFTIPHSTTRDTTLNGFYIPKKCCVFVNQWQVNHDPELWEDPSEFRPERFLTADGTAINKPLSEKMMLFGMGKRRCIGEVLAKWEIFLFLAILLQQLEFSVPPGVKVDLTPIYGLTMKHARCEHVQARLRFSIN

Cytochrome P450 2D6 = Cytochrome P450 2D6 (Homo sapiens, UniProt P10635); assay: Inhibition of CYP2D6; type: ADME
[1] = Metabolic stability in human microsomes assessed as intrinsic clearance at 0.5 uM; type: ADME, Microsome
[2] = Metabolic stability in mouse microsomes assessed as intrinsic clearance at 0.5 uM; type: ADME, Microsome
Cytochrome P450 2C9 = Cytochrome P450 2C9 (Homo sapiens, UniProt P11712); assay: Inhibition of CYP2C9; type: ADME
Cytochrome P450 3A4 = Cytochrome P450 3A4 (Homo sapiens, UniProt P08684); assay: Inhibition of CYP3A4; type: ADME
[3] = Metabolic stability in rat microsomes assessed as intrinsic clearance at 0.5 uM; type: ADME, Microsome

Chain of Integrin alpha-4/beta-1 (P05556 whole entry): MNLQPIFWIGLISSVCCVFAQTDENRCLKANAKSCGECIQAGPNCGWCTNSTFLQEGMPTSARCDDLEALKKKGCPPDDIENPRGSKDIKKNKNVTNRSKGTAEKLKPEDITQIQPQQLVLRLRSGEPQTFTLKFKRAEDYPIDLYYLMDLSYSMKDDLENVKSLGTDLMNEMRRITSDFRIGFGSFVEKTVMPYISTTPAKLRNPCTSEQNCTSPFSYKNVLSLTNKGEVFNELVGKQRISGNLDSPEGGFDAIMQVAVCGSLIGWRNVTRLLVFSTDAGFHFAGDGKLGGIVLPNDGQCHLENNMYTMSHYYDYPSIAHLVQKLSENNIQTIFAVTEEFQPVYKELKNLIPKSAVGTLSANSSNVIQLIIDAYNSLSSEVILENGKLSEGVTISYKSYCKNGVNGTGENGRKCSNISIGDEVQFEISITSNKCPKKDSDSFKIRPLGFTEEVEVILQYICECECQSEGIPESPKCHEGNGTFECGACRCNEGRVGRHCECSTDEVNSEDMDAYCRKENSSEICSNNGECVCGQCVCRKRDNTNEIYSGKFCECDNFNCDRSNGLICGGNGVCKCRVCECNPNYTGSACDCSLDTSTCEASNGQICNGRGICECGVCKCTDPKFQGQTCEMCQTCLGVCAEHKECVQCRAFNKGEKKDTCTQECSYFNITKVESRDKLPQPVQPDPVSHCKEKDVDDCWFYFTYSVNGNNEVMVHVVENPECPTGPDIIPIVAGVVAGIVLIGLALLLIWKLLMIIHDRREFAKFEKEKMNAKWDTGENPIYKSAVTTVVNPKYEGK
Chain of Integrin alpha-4/beta-1 (P13612 whole entry): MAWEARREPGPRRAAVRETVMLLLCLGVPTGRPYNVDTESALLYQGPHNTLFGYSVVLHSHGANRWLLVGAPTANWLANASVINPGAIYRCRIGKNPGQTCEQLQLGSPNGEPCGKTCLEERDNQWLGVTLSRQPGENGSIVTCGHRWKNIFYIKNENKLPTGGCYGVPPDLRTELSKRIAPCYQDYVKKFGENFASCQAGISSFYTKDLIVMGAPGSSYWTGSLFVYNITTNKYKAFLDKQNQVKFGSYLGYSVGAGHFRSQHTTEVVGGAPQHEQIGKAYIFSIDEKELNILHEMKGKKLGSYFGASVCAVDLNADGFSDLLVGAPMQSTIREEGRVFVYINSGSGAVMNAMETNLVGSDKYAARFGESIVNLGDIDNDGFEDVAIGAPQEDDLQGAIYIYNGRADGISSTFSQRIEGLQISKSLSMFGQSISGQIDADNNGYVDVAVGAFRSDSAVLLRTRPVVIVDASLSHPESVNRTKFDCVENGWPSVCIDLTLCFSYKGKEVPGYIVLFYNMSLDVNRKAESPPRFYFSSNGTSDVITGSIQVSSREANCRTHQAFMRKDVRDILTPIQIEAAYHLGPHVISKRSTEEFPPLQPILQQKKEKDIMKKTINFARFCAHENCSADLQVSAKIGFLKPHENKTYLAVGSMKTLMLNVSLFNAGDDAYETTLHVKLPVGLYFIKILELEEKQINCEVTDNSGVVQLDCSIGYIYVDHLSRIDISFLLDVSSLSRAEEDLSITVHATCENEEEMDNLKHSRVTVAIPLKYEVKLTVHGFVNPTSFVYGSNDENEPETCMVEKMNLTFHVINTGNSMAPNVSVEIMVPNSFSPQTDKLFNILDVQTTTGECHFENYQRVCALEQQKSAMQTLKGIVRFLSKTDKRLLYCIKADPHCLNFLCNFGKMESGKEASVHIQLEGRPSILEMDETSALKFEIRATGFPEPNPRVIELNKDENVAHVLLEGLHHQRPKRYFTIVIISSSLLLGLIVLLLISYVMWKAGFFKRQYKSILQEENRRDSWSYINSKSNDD
Chain of Cytochrome P450 3A4 (P08684 whole entry): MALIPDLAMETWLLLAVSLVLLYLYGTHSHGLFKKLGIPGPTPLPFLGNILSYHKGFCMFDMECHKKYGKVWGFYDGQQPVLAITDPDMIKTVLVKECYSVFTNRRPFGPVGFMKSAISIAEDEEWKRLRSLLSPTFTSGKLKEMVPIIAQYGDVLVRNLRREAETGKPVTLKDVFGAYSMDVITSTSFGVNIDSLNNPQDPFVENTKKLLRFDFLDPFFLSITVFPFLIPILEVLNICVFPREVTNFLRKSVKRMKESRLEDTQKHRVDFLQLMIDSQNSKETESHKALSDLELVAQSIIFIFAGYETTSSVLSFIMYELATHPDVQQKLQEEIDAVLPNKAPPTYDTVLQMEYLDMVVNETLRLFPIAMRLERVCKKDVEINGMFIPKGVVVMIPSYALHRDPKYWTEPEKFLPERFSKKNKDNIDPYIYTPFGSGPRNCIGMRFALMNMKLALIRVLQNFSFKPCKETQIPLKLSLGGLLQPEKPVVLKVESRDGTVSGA
Chain of Cytochrome P450 2C9 (P11712 whole entry): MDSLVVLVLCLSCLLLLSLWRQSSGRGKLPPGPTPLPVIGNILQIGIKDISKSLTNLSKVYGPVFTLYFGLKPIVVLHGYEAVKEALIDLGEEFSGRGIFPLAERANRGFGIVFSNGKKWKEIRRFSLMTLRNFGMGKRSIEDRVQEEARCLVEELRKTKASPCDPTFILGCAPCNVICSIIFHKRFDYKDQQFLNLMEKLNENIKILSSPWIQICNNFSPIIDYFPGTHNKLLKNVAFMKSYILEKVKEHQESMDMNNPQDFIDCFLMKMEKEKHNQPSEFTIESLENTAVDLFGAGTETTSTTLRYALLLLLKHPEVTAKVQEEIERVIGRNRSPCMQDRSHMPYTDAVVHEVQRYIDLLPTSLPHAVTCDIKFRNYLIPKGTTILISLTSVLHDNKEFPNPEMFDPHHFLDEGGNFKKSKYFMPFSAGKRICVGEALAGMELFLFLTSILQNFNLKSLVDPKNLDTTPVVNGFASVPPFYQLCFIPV
Chain of Cytochrome P450 2D6 (P10635 whole entry): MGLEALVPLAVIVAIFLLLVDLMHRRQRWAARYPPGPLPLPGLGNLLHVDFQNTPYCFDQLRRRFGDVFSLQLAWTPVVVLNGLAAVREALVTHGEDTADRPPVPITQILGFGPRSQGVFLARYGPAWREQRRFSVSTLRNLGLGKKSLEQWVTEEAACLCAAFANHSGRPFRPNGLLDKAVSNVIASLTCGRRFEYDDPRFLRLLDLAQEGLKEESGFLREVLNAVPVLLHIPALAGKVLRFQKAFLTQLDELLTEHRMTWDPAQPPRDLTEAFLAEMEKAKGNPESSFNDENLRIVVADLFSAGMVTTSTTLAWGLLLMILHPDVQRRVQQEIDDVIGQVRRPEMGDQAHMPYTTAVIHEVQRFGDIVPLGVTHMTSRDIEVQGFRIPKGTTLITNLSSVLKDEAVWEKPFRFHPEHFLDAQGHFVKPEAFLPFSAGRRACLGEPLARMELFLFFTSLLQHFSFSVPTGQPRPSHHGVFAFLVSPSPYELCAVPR

Row | IC50 (Integrin alpha-4/beta-1) | Structure (SMILES) | other results
1 | 11 nM | CC(C)Cc1nc2cccnc2n1-c1ccc(C[C@H](NC2=C(Br)C(=O)C23CCCCC3)C(=O)O)cc1 | 
2 | 18 nM | O=C(O)[C@H](Cc1ccc(-n2c(C3CCC3)nc3cccnc32)cc1)NC1=C(Br)C(=O)C12CCCCC2 | 
3 | 8 nM | O=C(O)[C@H](Cc1ccc(-n2c(-c3ccc(C(F)(F)F)nc3)nc3cccnc32)cc1)NC1=C(Br)C(=O)C12CCCCC2 | 
4 | 95 nM | O=C(O)[C@H](Cc1ccc(-n2c(C3CC3)nc3cccnc32)cc1)NC1=C(Br)C(=O)C12CCCCC2 | 
5 | 3 nM | O=C(O)[C@H](Cc1ccc(-n2c(C3CCCCN3)nc3cccnc32)cc1)NC1=C(Br)C(=O)C12CCCCC2 (stereo partly specified) | 
6 | 9 nM | CC(C)c1nc2cccnc2n1-c1ccc(C[C@H](NC2=C(Br)C(=O)C23CCCCC3)C(=O)O)cc1 | IC50 (Cytochrome P450 1A2): > 100000 nM; IC50 (Cytochrome P450 2D6): > 100000 nM; microsomal CLint at 0.5 µM [1]: 4 µL/min/mg; microsomal CLint at 0.5 µM [2]: 14 µL/min/mg; IC50 (Cytochrome P450 2C9): 18000 nM; IC50 (Cytochrome P450 3A4): 79000 nM; microsomal CLint at 0.5 µM [3]: 38 µL/min/mg
7 | 570 nM | Cc1nc2cccnc2n1-c1ccc(C[C@H](NC2=C(Br)C(=O)C23CCCCC3)C(=O)O)cc1 | 
8 | 22 nM | O=C(O)[C@H](Cc1ccc(-n2c(C(F)(F)F)nc3cccnc32)cc1)NC1=C(Br)C(=O)C12CCCCC2 | 
9 | 6 nM | O=C(O)[C@H](Cc1ccc(-n2c(C3CCCNC3)nc3cccnc32)cc1)NC1=C(Br)C(=O)C12CCCCC2 (stereo partly specified) | 
10 | 3 nM | CC(C)(C)c1nc2cccnc2n1-c1ccc(C[C@H](NC2=C(Br)C(=O)C23CCCCC3)C(=O)O)cc1 | 
11 | 8 nM | O=C(O)[C@H](Cc1ccc(-n2c(CC3CC3)nc3cccnc32)cc1)NC1=C(Br)C(=O)C12CCCCC2 | 
12 | 11 nM | CSCCc1nc2cccnc2n1-c1ccc(C[C@H](NC2=C(Br)C(=O)C23CCCCC3)C(=O)O)cc1 | 
13 | 10 nM | N#CCc1nc2cccnc2n1-c1ccc(C[C@H](NC2=C(Br)C(=O)C23CCCCC3)C(=O)O)cc1 | 
14 | 2 nM | O=C(O)[C@H](Cc1ccc(-n2c(C3(C(F)(F)F)CC3)nc3cccnc32)cc1)NC1=C(Br)C(=O)C12CCCCC2 | IC50 (Cytochrome P450 1A2): > 100000 nM; IC50 (Cytochrome P450 2D6): > 100000 nM; microsomal CLint at 0.5 µM [1]: 6 µL/min/mg; microsomal CLint at 0.5 µM [2]: 15 µL/min/mg; IC50 (Cytochrome P450 2C9): 8000 nM; IC50 (Cytochrome P450 3A4): 10000 nM; microsomal CLint at 0.5 µM [3]: 52 µL/min/mg
15 | 14 nM | O=C(O)[C@H](Cc1ccc(-n2c(C3CCCC3)nc3cccnc32)cc1)NC1=C(Br)C(=O)C12CCCCC2 | 
16 | 10 nM | O=C(O)[C@H](Cc1ccc(-n2c(C3COCCN3)nc3cccnc32)cc1)NC1=C(Br)C(=O)C12CCCCC2 (stereo partly specified) | 

The next lines start with the compound.

Row | Structure (SMILES) | IC50 (Integrin alpha-4/beta-1) | other results
17 | CSC1=C(N[C@@H](Cc2ccc(-n3c(-c4cccnc4)nc4cccnc43)cc2)C(=O)O)C2(CCCCC2)C1=O | 2 nM | 
18 | O=C(O)[C@H](Cc1ccc(-n2c(-c3cccnc3)nc3cnccc32)cc1)NC1=C(Br)C(=O)C12CCCCC2 | 236 nM | 
19 | O=C(O)[C@H](Cc1ccc(-n2c(-c3cccnc3)nc3cccnc32)cc1)NC1=CC(=O)C12CCCCC2 | 24 nM | 
20 | O=C(O)[C@H](Cc1ccc(-n2c(C3CCNCC3)nc3cccnc32)cc1)NC1=C(Br)C(=O)C12CCCCC2 | 13 nM | 
21 | O=C(O)[C@H](Cc1ccc(-n2c(-c3cccnc3)nc3cc(F)ccc32)cc1)NC1=C(Br)C(=O)C12CCCCC2 | 2680 nM | 
22 | CC1(C)C(=O)C(Cl)=C1N[C@@H](Cc1ccc(-n2c(-c3cccnc3)nc3cccnc32)cc1)C(=O)O | 19 nM | 
23 | CN(C)c1ccnc(-c2nc3cccnc3n2-c2ccc(C[C@H](NC3=C(Br)C(=O)C34CCCCC4)C(=O)O)cc2)c1 | 46 nM | 
24 | O=C(O)[C@H](Cc1ccc(-n2c(-c3ccccc3)nc3cccnc32)cc1)NC1=C(Br)C(=O)C12CCCCC2 | 71 nM | 
25 | O=C(O)[C@H](Cc1ccc(-n2c(-c3cccnc3)nc3cccnc32)cc1)NC1=C(Cl)C(=O)C12CCCCC2 | 7 nM | 
26 | O=C(O)[C@H](Cc1ccc(-n2c(-c3ccc(Cl)nc3)nc3cccnc32)cc1)NC1=C(Br)C(=O)C12CCCCC2 | 3 nM | 
27 | CNc1ccc(-c2nc3cccnc3n2-c2ccc(C[C@H](NC3=C(Br)C(=O)C34CCCCC4)C(=O)O)cc2)cn1 | 9 nM | 
28 | CC1(C)C(=O)C(Br)=C1N[C@@H](Cc1ccc(-n2c(-c3cccnc3)nc3cccnc32)cc1)C(=O)O | 10 nM | 
29 | CC(C)SC1=C(N[C@@H](Cc2ccc(-n3c(-c4cccnc4)nc4cccnc43)cc2)C(=O)O)C2(CCCCC2)C1=O | 2 nM | 
30 | O=C(O)[C@H](Cc1ccc(-n2c(-c3cccnc3)nc3cccnc32)cc1)NC1=C(Br)C(=O)C12CCCCC2 | 3 nM | IC50 (Cytochrome P450 1A2): > 100000 nM; IC50 (Cytochrome P450 2D6): > 100000 nM; microsomal CLint at 0.5 µM [1]: < 1 µL/min/mg; microsomal CLint at 0.5 µM [2]: 11 µL/min/mg; IC50 (Cytochrome P450 2C9): 10000 nM; IC50 (Cytochrome P450 3A4): 62000 nM; microsomal CLint at 0.5 µM [3]: 48 µL/min/mg
31 | CN(C)c1ccc(-c2nc3cccnc3n2-c2ccc(C[C@H](NC3=C(Br)C(=O)C34CCCCC4)C(=O)O)cc2)cn1 | 22 nM | 
32 | CC1(C)C(=O)C=C1N[C@@H](Cc1ccc(-n2c(-c3cccnc3)nc3cccnc32)cc1)C(=O)O | 126 nM | 
33 | O=C(O)[C@H](Cc1ccc(-n2c(-c3cccnc3)nc3cnccc32)cc1)NC1=CC(=O)C12CCCCC2 | 1620 nM | 
34 | O=C(O)[C@H](Cc1ccc(-n2c(-c3ccc(N4CCCCC4)nc3)nc3cccnc32)cc1)NC1=C(Br)C(=O)C12CCCCC2 | 83 nM | 
35 | O=C(O)[C@H](Cc1ccc(-n2c(-c3cccnc3)nc3cnccc32)cc1)NC1=C(Cl)C(=O)C12CCCCC2 | 504 nM | 
